Reference: PubChem BioAssay AID624022 (Broad Institute, 2012)

Molecular target: Scavenger receptor class B member 1 (Mus musculus) (UniProt Q61009)
Experiment: blockers of [3H]CE-HDL uptake via mouse SR-BI – cell-based, wild-type CHO mSR-BI, scintillation, powder samples, orthogonal assay for SR-BI HDL uptake inhibitor project, dose response (AID 624022)
Details: CHO mSR-BI cells
Procedure, shortened: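 assay system = mSR-BI CHO cells lacking LDLR | reagent = HDL labeled with [3H]cholesteryl ester | incubation = 1 h pretreatment plus 2 h uptake at 37 °C | detection = scintillation counting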

Sequence of Scavenger receptor class B member 1 (Mus musculus) (Q61009 whole entry, looked up): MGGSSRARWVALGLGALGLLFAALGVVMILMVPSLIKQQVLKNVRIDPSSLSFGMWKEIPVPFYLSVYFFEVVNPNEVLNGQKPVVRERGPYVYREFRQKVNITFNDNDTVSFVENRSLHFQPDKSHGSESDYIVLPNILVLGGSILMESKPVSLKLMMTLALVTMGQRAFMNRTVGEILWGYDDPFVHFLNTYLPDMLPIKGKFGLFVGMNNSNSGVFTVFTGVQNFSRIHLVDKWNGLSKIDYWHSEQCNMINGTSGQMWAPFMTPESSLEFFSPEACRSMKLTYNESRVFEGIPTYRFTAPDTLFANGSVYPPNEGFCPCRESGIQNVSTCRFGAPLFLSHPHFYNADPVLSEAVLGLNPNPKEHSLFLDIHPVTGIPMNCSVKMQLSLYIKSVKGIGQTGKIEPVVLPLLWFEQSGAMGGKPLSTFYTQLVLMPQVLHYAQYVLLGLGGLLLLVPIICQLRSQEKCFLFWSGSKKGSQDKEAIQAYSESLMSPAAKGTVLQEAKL

IC50: 500 nM
SMILES: CC(C)NC(=O)Nc1ccc2c(c1)C(=O)N([C@H](C)CO)C[C@@H](C)[C@H](CN(C)S(=O)(=O)c1ccc(Cl)cc1)O2
